Measurements reported in ChEMBL document CHEMBL1139414, “Conformationally constrained analogues of diacylglycerol. 29. Cells sort diacylglycerol-lactone chemical zip codes to produce diverse and selective biological activities” (J Med Chem, 2008).

Biological target: Protein kinase C alpha type (Mus musculus, UniProt P20444)
Experiment: Displacement of [3H]PDBu form mouse PKCalpha by scintillation counting
Method in brief: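 Partially purified mouse PKCα; competition with [³H]PDBU. ID50 obtained by fitting a sigmoidal competition curve and converted to Ki = ID50/(1+L/Kd). Pure compounds tested at 6–7 concentrations; crude library compounds at a single 1 μM concentration. Triplicates per concentration, at least three experiments; mean ± SEM.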

SMILES	Ki
CCCCC(CC)C(=O)OCC1(CO)C/C(=C\c2ccc(Cl)c(F)c2)C(=O)O1 (racemic; form 1)	12.4 nM
CCCC(CCC)C(=O)OCC1(CO)C/C(=C\c2ccc(F)cc2)C(=O)O1 (racemic; form 1)	5.53 nM
CC(C)(C)C(=O)OCC1(CO)C/C(=C\c2ccc(F)c(Cl)c2)C(=O)O1 (racemic; form 1)	10.9 nM
CCCC(CCC)C(=O)OCC1(CO)C/C(=C\c2ccc(C(F)(F)F)cc2)C(=O)O1 (racemic; form 1)	2.96 nM
CCCC(CCC)C(=O)OCC1(CO)C/C(=C\c2ccc(Cl)c(F)c2)C(=O)O1 (racemic; form 1)	3.38 nM
COc1ccc(/C=C2\CC(CO)(COC(=O)c3ccc(N(C)C)cc3)OC2=O)cc1 (racemic; form 1)	48 nM
CCCCC(CC)C(=O)OCC1(CO)C/C(=C/c2ccc(C(F)(F)F)cc2)C(=O)O1 (racemic; form 1)	15.5 nM
COc1ccc(/C=C2\CC(CO)(COC(=O)c3ccc(OC)cc3)OC2=O)cc1 (racemic; form 1)	129 nM
COc1ccc(/C=C2\CC(CO)(COC(=O)c3c(C(C)C)cc(C(C)C)cc3C(C)C)OC2=O)cc1 (racemic; form 1)	8 nM
CCCCC(/C=C1/CC(CO)(COC(=O)c2ccc(N(C)C)cc2)OC1=O)CC (racemic; form 1)	466 nM
CCCCCC/C=C1/CC(CO)(COC(=O)c2c(C(C)C)cc(C(C)C)cc2C(C)C)OC1=O (racemic; form 1)	2.5 nM
CCCCC(/C=C1/CC(CO)(COC(=O)c2ccc([N+](=O)[O-])cc2)OC1=O)CC (racemic; form 1)	460 nM
CC(C)C(=O)OCC1(CO)C/C(=C/c2ccccc2C(F)(F)F)C(=O)O1 (racemic; form 1)	310 nM
CCCC(CCC)C(=O)OCC1(CO)C/C(=C\c2ccc(F)c(Br)c2)C(=O)O1 (racemic; form 1)	8.1 nM
CCCCC(CC)C(=O)OCC1(CO)C/C(=C\c2ccc(Cl)cc2)C(=O)O1 (racemic; form 1)	12.7 nM
COc1ccc(C(=O)OCC2(CO)C/C(=C\c3ccc([N+](=O)[O-])cc3)C(=O)O2)cc1 (racemic; form 1)	281 nM
CC(C)(C)C(=O)OCC1(CO)C/C(=C\c2ccc(Cl)c(F)c2)C(=O)O1 (racemic; form 1)	7.9 nM
COc1ccc(C(=O)OCC2(CO)C/C(=C\c3ccc(N(C)C)cc3)C(=O)O2)cc1 (racemic; form 1)	103 nM
CCCCC(CC)C(=O)OCC1(CO)C/C(=C\c2ccc(N(C)C)cc2)C(=O)O1 (racemic; form 1)	12.9 nM
COc1ccc(/C=C2\CC(CO)(COC(=O)c3c(C)cc(C)cc3C)OC2=O)cc1 (racemic; form 1)	3.7 nM
CCCC(CCC)C(=O)OCC1(CO)C/C(=C\c2ccc(F)c(Cl)c2)C(=O)O1 (racemic; form 1)	2.45 nM
CN(C)c1ccc(/C=C2\CC(CO)(COC(=O)c3ccc([N+](=O)[O-])cc3)OC2=O)cc1 (racemic; form 1)	213 nM
CCC(C(=O)OCC1(CO)C/C(=C\c2ccc(-c3ccc(C(F)(F)F)cc3)cc2)C(=O)O1)c1ccccc1 (racemic; form 1)	108 nM
O=C1OC(CO)(COC(=O)c2ccc([N+](=O)[O-])cc2)C/C1=C\c1ccc([N+](=O)[O-])cc1 (racemic; form 1)	660 nM
CCCCC(CC)C(=O)OCC1(CO)C/C(=C\c2ccc(F)c(Br)c2)C(=O)O1 (racemic; form 1)	6.1 nM
CC(C)(C)C(=O)OCC1(CO)C/C(=C\c2ccc(Cl)c(F)c2)C(=O)O1 (racemic; form 2)	28.8 nM

SMILES	Ki
CN(C)c1ccc(C(=O)OCC2(CO)C/C(=C\c3ccc([N+](=O)[O-])cc3)C(=O)O2)cc1 (racemic; form 2)	362 nM
CCCC(CCC)C(=O)OCC1(CO)C/C(=C\c2ccc(F)cc2)C(=O)O1 (racemic; form 2)	17.1 nM
CC(C)(C)C(=O)OCC1(CO)C/C(=C\c2ccc(F)c(Cl)c2)C(=O)O1 (racemic; form 2)	20.5 nM
CN(C)c1ccc(/C=C2\CC(CO)(COC(=O)c3ccc(N(C)C)cc3)OC2=O)cc1 (racemic; form 2)	1080 nM
CCCC(CCC)C(=O)OCC1(CO)C/C(=C\c2ccc(C(F)(F)F)cc2)C(=O)O1 (racemic; form 2)	16.6 nM
CCCC(CCC)C(=O)OCC1(CO)C/C(=C\c2ccc(Cl)c(F)c2)C(=O)O1 (racemic; form 2)	21.5 nM
COc1ccc(/C=C2\CC(CO)(COC(=O)c3ccc(N(C)C)cc3)OC2=O)cc1 (racemic; form 2)	359 nM
CCCCC(CC)C(=O)OCC1(CO)C/C(=C/c2ccc(C(F)(F)F)cc2)C(=O)O1 (racemic; form 2)	13.1 nM
COc1ccc(/C=C2\CC(CO)(COC(=O)c3ccc(OC)cc3)OC2=O)cc1 (racemic; form 2)	332 nM
CC(CC(=O)OCC1(CO)C/C(=C/c2cccc(C(F)(F)F)c2)C(=O)O1)CC(C)(C)C (racemic; form 2)	41 nM
COc1ccc(/C=C2\CC(CO)(COC(=O)c3c(C(C)C)cc(C(C)C)cc3C(C)C)OC2=O)cc1 (racemic; form 2)	197 nM
CCCCC(/C=C1/CC(CO)(COC(=O)c2ccc(N(C)C)cc2)OC1=O)CC (racemic; form 2)	134 nM
CCCCC(CC)C(=O)OCC1(CO)C/C(=C\c2ccc(Cl)c(F)c2)C(=O)O1 (racemic; form 2)	4.89 nM
CCCCCC/C=C1/CC(CO)(COC(=O)c2c(C(C)C)cc(C(C)C)cc2C(C)C)OC1=O (racemic; form 2)	126 nM
CCCCC(/C=C1/CC(CO)(COC(=O)c2ccc([N+](=O)[O-])cc2)OC1=O)CC (racemic; form 2)	334 nM
CC(C)C(=O)OCC1(CO)C/C(=C/c2ccccc2C(F)(F)F)C(=O)O1 (racemic; form 2)	158 nM
CCCC(CCC)C(=O)OCC1(CO)C/C(=C\c2ccc(F)c(Br)c2)C(=O)O1 (racemic; form 2)	2.66 nM
CCCCC(CC)C(=O)OCC1(CO)C/C(=C\c2ccc(Cl)cc2)C(=O)O1 (racemic; form 2)	2.9 nM
COc1ccc(C(=O)OCC2(CO)C/C(=C\c3ccc([N+](=O)[O-])cc3)C(=O)O2)cc1 (racemic; form 2)	103 nM
COc1ccc(C(=O)OCC2(CO)C/C(=C\c3ccc(N(C)C)cc3)C(=O)O2)cc1 (racemic; form 2)	890 nM
CCCCC(CC)C(=O)OCC1(CO)C/C(=C\c2ccc(N(C)C)cc2)C(=O)O1 (racemic; form 2)	96 nM
COc1ccc(/C=C2\CC(CO)(COC(=O)c3c(C)cc(C)cc3C)OC2=O)cc1 (racemic; form 2)	119 nM
CCCC(CCC)C(=O)OCC1(CO)C/C(=C\c2ccc(F)c(Cl)c2)C(=O)O1 (racemic; form 2)	9.3 nM
CN(C)c1ccc(/C=C2\CC(CO)(COC(=O)c3ccc([N+](=O)[O-])cc3)OC2=O)cc1 (racemic; form 2)	1230 nM
CCC(C(=O)OCC1(CO)C/C(=C\c2ccc(-c3ccc(C(F)(F)F)cc3)cc2)C(=O)O1)c1ccccc1 (racemic; form 2)	18.3 nM
CCCCC(CC)C(=O)OCC1(CO)C/C(=C\c2ccc(F)c(Br)c2)C(=O)O1 (racemic; form 2)	2.07 nM
